Source: PubChem (several laboratories)
Only some compounds are listed: those with a hit (about 0.95% of all), similar ones and a draw of the others.
CSN inh = CSN deneddylation inhibition. Q92905. hit rate 0.38% among 360,000. inhibition, % at 12.5 µM. Purified CSN, SCF-Nedd8-OG deneddylation, fluorescence polarization. AID 651999;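 active = pattern-corrected inhibition above about 35%, with an unprinted fluorescence ratio check between 0.5 and 1.5, limit read from the data, passing the limit was not always enough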
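Test system: Human Csn5 produced in HEK293T cells | Compound: 12.5 µM single point | Times: 90 min, room temperature | Signal: Fluorescence polarization readout | Read-out basis: % inhibition of substrate cleavage by Csn5 | Controls: no-enzyme wells high, enzyme-with-substrate wells low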
ASAP1 inh = inhibitors of human ASAP1 ArfGAP activity; ASAP1-stimulated ARF1 GTP hydrolysis, GDP FP detection; Q9ULH1; inhibition, % at 16.5 µM; hit rate 0.19% among 360,000; in the data active = inhibition above about 25%
HNF4A DNA FP = change in binding of human HNF4 alpha to DNA; HNF4a-FITC DNA binding, fluorescence polarization, 1 h; activity change, % at 10 µM; hit rate 0.3% among 360,000; AID 1224865; in the data active = activity change above about 30%, passing the limit was not always enough
ARFGAP1 inhibitor = inhibitors of rat ARFGAP1 | Q62848 | Arfgap1-stimulated ARF1 GTP hydrolysis, GDP FP detection | inhibition, % at 16.5 µM | hit rate 0.26% among 360,000 | AID 651572;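 active = inhibition above a per-plate limit, mean inhibition of low control wells plus 3 SD, cut at about 25% in these data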
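material = rat Arfgap1 catalytic domain, aa 1-136 | also added = human ARF1(Δ1-17)-GTP substrate | compound dosing = one concentration, 16.5 µM, DMSO 1.26% | times = GTP hydrolysis reaction 2 h at 25 °C | measured by = FP, GDP Alexa 633 tracer displaced from anti-GDP antibody, 620/688 nm | evaluation = percent inhibition of Arfgap1-stimulated GTP hydrolysis | replication = single well per compound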
ASAP1 inh confirm = ASAP1 inhibition confirmed. ASAP1-stimulated Arf1 GTPase, GDP fluorescence polarization. AID 624431. shares compounds with ASAP1 inh. inhibition, % at 16.5 µM. hit rate 37% among 620;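 active = mean inhibition over triplicates exceeds the hit threshold derived for the earlier primary screening run, cut at about 25% in these data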
ARFGAP1 inh conf = confirmation of rat ARFGAP1 inhibitors; shares compounds with ARFGAP1 inhibitor; ARFGAP1-stimulated ARF1 GTP hydrolysis, GDP tracer FP; inhibition, % at 16.5 µM; hit rate 30% among 890; AID 651608;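 active = average inhibition over triplicates above the hit cutoff set in the earlier primary screen, cut at about 25% in these data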
CSN deneddyl val = Csn5 (human) deneddylation inhibition, single-concentration validation; shares compounds with CSN inh; Csn5 deneddylation of SCF-Nedd8OG, fluorescence polarization, 90 min; inhibition, % at 16.6 µM; hit rate 62% among 540; AID 720654; in the data active = inhibition above about 50%
MMP2 cntr CSN = blocks human MMP-2 in a CSN deneddylation counter-screen | shares compounds with CSN inh | recombinant MMP-2, FRET substrate fluorescence, 60 min | inhibition, % at 16.6 µM | hit rate 33% among 540 | AID 720655;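 active = corrected plate-normalized z-score of 5 or more, or -5 or less, or inhibition of 15% or more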
Target sequence (P08253 whole entry, looked up): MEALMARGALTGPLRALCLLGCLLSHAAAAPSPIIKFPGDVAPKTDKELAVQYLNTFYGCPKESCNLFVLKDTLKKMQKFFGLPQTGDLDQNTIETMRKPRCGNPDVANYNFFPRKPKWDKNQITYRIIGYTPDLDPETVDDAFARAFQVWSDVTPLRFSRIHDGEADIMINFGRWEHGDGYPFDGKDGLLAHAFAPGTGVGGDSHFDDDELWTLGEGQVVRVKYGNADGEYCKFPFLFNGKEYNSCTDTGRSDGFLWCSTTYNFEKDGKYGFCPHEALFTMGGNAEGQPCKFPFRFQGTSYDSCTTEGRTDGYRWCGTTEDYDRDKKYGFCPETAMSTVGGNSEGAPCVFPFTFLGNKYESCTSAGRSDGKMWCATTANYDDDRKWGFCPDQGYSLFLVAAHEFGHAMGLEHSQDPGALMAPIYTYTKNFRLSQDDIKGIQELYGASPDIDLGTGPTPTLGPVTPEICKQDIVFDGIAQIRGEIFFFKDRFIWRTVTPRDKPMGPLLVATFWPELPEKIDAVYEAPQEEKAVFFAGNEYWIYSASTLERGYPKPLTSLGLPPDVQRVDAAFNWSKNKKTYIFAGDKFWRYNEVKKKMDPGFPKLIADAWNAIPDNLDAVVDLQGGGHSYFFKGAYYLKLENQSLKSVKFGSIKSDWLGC
Thrombin counter = counter-screen for CSN deneddylation inhibitors: bovine thrombin inhibition; inhibition, % at 16.6 µM; hit rate 49% among 540; shares compounds with CSN inh; bovine thrombin cleavage of Ub4-pepOG, fluorescence polarization;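 active = inhibition at or above a set limit, with a fluorescence interference ratio between 0.5 and a set maximum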
Each line names hits and unclear results; the compound was inactive in the other large screens (follow-up assays come after a bar, where shown).

CCN(CC)c1ccc(/C=C2/C(=O)NC(=O)N(Cc3ccco3)C2=O)cc1	CSN inh 63 | CSN deneddyl val 56 | MMP2 cntr CSN 19 | Thrombin counter inactive
CCOc1cccc(N2C(=O)/C(=C/c3ccco3)C(=O)NC2=S)c1	CSN inh 39 | MMP2 cntr CSN 34 | Thrombin counter inactive
COc1ccc(-n2c(/C=C/c3ccc(O)c(OC)c3)nc3ccccc3c2=O)cc1	none
CN(C)c1ccc(/C=C/C=C/c2sc3ccccc3[n+]2C)cc1	ASAP1 inh 80, ARFGAP1 inhibitor 92 | ASAP1 inh confirm 109 | ARFGAP1 inh conf 127
CN1CCN(c2ncc(C=O)s2)CC1	none
CC[n+]1c(/C=C/C=C/c2ccc(N(C)C)cc2)sc2ccccc21	ASAP1 inh 98, ARFGAP1 inhibitor 107 | ASAP1 inh confirm 123 | ARFGAP1 inh conf 159
CN1OC[C@@H]2CN[C@H](c3ccccc3Br)C[C@@H]21	none
CCC(C)C1NC(=O)C(NC(=O)C(CC(C)C)N(C)C(=O)C2CCCN2C(=O)C(C)O)C(C)OC(=O)C(Cc2ccc(OC)cc2)N(C)C(=O)C2CCCN2C(=O)C(CC(C)C)NC(=O)[C@H](C)C(=O)[C@H](C(C)C)OC(=O)CC1O (stereo partly specified)	ASAP1 inh 27 | ASAP1 inh confirm inactive
CN1C2CNC(=O)CC1C1CCC2C1 (stereo unspecified)	none
O=C(O)c1cccc2c1NC(C(=O)O)C1CC(Sc3ccccc3[N+](=O)[O-])C(Cl)C21 (stereo unspecified)	ASAP1 inh 59, ARFGAP1 inhibitor 35 | ASAP1 inh confirm 61 | ARFGAP1 inh conf 87
CN1CCN(Cc2cc(C(C)(C)C)c(O)c(C(C)(C)C)c2)CC1	ARFGAP1 inhibitor 26 | ARFGAP1 inh conf inactive
COc1ccc(/C=C2/C(=O)N(Cc3ccco3)C(=O)N(C(C)C)C2=O)cc1	CSN inh 99 | CSN deneddyl val inactive | MMP2 cntr CSN inactive | Thrombin counter 56
CC(C)OC(=O)c1c(N)n(CC2CCCO2)c2nc3ccccc3nc12 (stereo unspecified)	none
O=C1NC(=O)N(c2cccc(Cl)c2)C(=O)/C1=C\c1ccc(Sc2nc3ccccc3[nH]2)o1	CSN inh 38 | CSN deneddyl val inactive | MMP2 cntr CSN inactive | Thrombin counter 25
Cc1nc2nc(SCC(=O)N3CCC4(CC3)OCCO4)nn2c(C)c1Cc1ccccc1	none
CCC1(C)OC(c2ccccc2)=C/C(=C/C=C2C(=O)NC(=O)NC2=O)O1 (stereo unspecified)	CSN inh 78 | CSN deneddyl val 139 | MMP2 cntr CSN inactive | Thrombin counter 51
CC(C)N1C(=O)/C(=C/C=C/c2ccco2)C(=O)N(Cc2ccco2)C1=O	CSN inh 79 | CSN deneddyl val inactive | MMP2 cntr CSN inactive | Thrombin counter 27
CCOP(=O)(OCC)C(O)c1cccc([N+](=O)[O-])c1 (stereo unspecified)	ARFGAP1 inhibitor 26 | ARFGAP1 inh conf inactive
Cc1cc(C)cc(N2C(=O)/C(=C\c3ccc(N4CCN(C)CC4)o3)C(=O)NC2=S)c1	CSN inh 76 | CSN deneddyl val 103 | MMP2 cntr CSN -48 | Thrombin counter inactive
C=CCn1c(O)c(C=NCCCOc2ccc(CC)cc2)c(=O)[nH]c1=S	none
COCCOC(=O)C1=C(N)Oc2c(c(=O)oc3ccccc23)[C@@]12C(=O)Nc1ccccc12	none
O=C(NCCN1CCC2(CC1)C(=O)NCN2c1ccccc1)C(c1ccccc1)c1ccccc1	none (no result: CSN inh, HNF4A DNA FP)
CCn1nc(/C=C/c2ccccc2)nc2c(=O)n(C)c(=O)nc1-2	CSN inh 59, HNF4A DNA FP 107 | CSN deneddyl val inactive | MMP2 cntr CSN inactive | Thrombin counter inactive
CN(C)c1ccc(/C=C2/C(=O)NC(=O)N(Cc3ccco3)C2=O)cc1	none
COc1cccc(N2C(=O)/C(=C/c3ccc(C)o3)C(=O)NC2=S)c1	CSN inh 37 | CSN deneddyl val 88 | MMP2 cntr CSN 32 | Thrombin counter 26
S=C(NCCc1ccccc1)N1Cc2cc(Br)ccc2-n2nncc2C1	none
O=C(CCN1CC1)OCCOC(=O)CCN1CC1	none
C=CCn1c(O)c(C(CC)=NC(C)c2ccccc2)c(=O)[nH]c1=O (stereo unspecified)	none
Cc1ccc(-c2nc3ccc(Cl)cc3n2OC(=O)N(C)C)cc1	none
S=C(NCCc1ccccc1)N1Cc2ccc(Br)cc2-n2nncc2C1	ARFGAP1 inhibitor 26 | ARFGAP1 inh conf inactive
CN(C)c1ccc(/C=C/c2cc[n+](C)c3ccccc23)cc1	ASAP1 inh 44, ARFGAP1 inhibitor 37 | ASAP1 inh confirm 51 | ARFGAP1 inh conf 49
Cc1cc(OC(=O)N(C)C)n(-c2ccccc2)n1	none
O=[N+]([O-])c1ccc(NCCO)c2ncccc12	none
COC(=O)Cn1cc(/C=C2\C(=O)NC(=O)N(c3ccc(OC)cc3)C2=O)c2ccccc21	none
O=C1NC(=O)N(Cc2ccccc2)C(=O)/C1=C/C=C/c1ccco1	CSN inh 121, HNF4A DNA FP 42 | CSN deneddyl val 71 | MMP2 cntr CSN inactive | Thrombin counter 22
O=C1NC(=S)N(c2ccccc2)C(=O)/C1=C/c1ccco1	CSN inh 53 | MMP2 cntr CSN 46 | Thrombin counter inactive
CCOCCCn1c(N)c(C(=O)Nc2sc3c(c2C(=O)OC)CCCC3)c2nc3ccccc3nc21	CSN inh 52, ASAP1 inh 34, ARFGAP1 inhibitor 25 | ASAP1 inh confirm inactive | ARFGAP1 inh conf inactive | CSN deneddyl val 93 | MMP2 cntr CSN inactive | Thrombin counter inactive
COCCCn1c(N)c(C(=O)NCCC(C)C)c2nc3ccccc3nc21	CSN inh 37, ASAP1 inh 27 | ASAP1 inh confirm inactive
CCN1C(=O)C(=C/C=C/c2ccco2)C(=O)N(CC)C1=S	ASAP1 inh 28 | ASAP1 inh confirm inactive
CC12CN3CC(C)(CN(C1)C31CCSCC1)C2=O	none
Nc1c(C(=O)NCc2ccco2)c2nc3ccccc3nc2n1Cc1ccc(F)cc1	ASAP1 inh 32 | ASAP1 inh confirm inactive
CCOC(=O)CC(SP1(=S)OCC2(CCCCC2)CO1)C(=O)OCC (stereo unspecified)	none
